Experimental data gathered from unrelated publications.
Each line is one published result; the experiments were not run side by side.
Effect on: cell growth or viability

Structure (SMILES)	cell line	technique	time	IC50
Nc1c([I+]c2ccccc2)c(=O)oc2ccccc12	HaCaT	MTT	48 h	65.4 µM
CCCCC(=O)Nc1ccc(-c2ccc3ncn(CCC)c(=O)c3c2)c(C)n1	HCC827	CCK-8	72 h	1.68 µM
O=C1CS/C(=N\c2ccccc2O)N1c1nnc(-c2ccc(C(F)(F)F)cc2/N=C2\SCC(=O)N2c2ccccc2O)s1	WI-38	MTT	–	32.3 µM
Cc1ccc(NC(=O)Nc2ccc(-c3ccc4ncn(Cc5ccccc5)c(=O)c4c3)cn2)cc1	HCC827	CCK-8	72 h	> 10 µM
OCc1ccc(-c2nn(Cc3ccccc3)c3ccccc23)o1	HuCCT-1	ATP luminescence	–	> 46 µM
COc1cccc2c1C(=O)c1c(O)c3c(c(O)c1C2=O)C[C@@](O)(C(=O)CO)C[C@@H]3O[C@H]1C[C@H](N)[C@H](O)[C@H](C)O1	ASPC1	SRB	–	5.91 µM
OCc1ccc(-c2nn(Cc3ccccn3)c3cccnc23)o1	HuCCT-1	ATP luminescence	–	> 46 µM
COc1cccc2c1C(=O)c1c(O)c3c(c(O)c1C2=O)C[C@@](O)(C(=O)CO)C[C@@H]3O[C@H]1C[C@H](N)[C@H](O)[C@H](C)O1	HaCaT	MTT	72 h	0.3 µM
COc1ccc(N=C2SCC(=O)N2c2nnc(-c3ccc(C(F)(F)F)cc3N=C3SCC(=O)N3c3ccc(OC)cc3)s2)cc1	WI-38	MTT	–	69.5 µM
CCCCC(=O)Nc1ccc(-c2ccc3ncn(CCCC)c(=O)c3c2)cn1	HCC827	CCK-8	72 h	0.13 µM
COc1cccc2c1C(=O)c1c(O)c3c(c(O)c1C2=O)C[C@@](O)(C(=O)CO)C[C@@H]3O[C@H]1C[C@H](N)[C@H](O)[C@H](C)O1	HPAF-II	ATP luminescence	72 h	0.7 µM
COc1cccc2c1C(=O)c1c(O)c3c(c(O)c1C2=O)C[C@@](O)(C(=O)CO)C[C@@H]3O[C@H]1C[C@H](N)[C@H](O)[C@H](C)O1	HuCCT-1	–	96 h	0.0249 µM
O=C1CS/C(=N\c2cc(C(F)(F)F)ccc2-c2nnc(N3C(=O)CS/C3=N\c3ccc(Cl)cc3)s2)N1c1ccc(Cl)cc1	WI-38	MTT	–	49.2 µM
COc1cnccc1Cn1nc(-c2ccc(CO)o2)c2ccccc21	HuCCT-1	ATP luminescence	–	> 46 µM
O=C(Nc1ccc(-c2ccc3ncn(Cc4ccc5c(c4)OCO5)c(=O)c3c2)cn1)c1ccccc1	HCC827	CCK-8	72 h	8.81 µM
O=c1[nH]cc(F)c(=O)[nH]1	WI-38	MTT	72 h	42.2 µM
CCCn1cnc2ccc(-c3ccc(NC(=O)CC4CC4)nc3)cc2c1=O	HCC827	CCK-8	72 h	0.91 µM
O=C1CSC(=Nc2cc(C(F)(F)F)ccc2-c2nnc(N3C(=O)CSC3=Nc3ccc([N+](=O)[O-])cc3)s2)N1c1ccc([N+](=O)[O-])cc1	WI-38	MTT	–	77.3 µM
NCc1ccc(-c2nn(Cc3ccncc3)c3ccccc23)o1	HuCCT-1	ATP luminescence	–	> 46 µM
